Laboratory results reported in ChEMBL document CHEMBL1145247, “4-Alkyl and 4,4'-dialkyl 1,2-bis(4-chlorophenyl)pyrazolidine-3,5-dione derivatives as new inhibitors of bacterial cell wall biosynthesis” (Bioorg Med Chem Lett, 2005).
Values after ≈ are worked out from the molar mass of the structure shown.

Columns and labels:
[1] = molecular target: T1, UDP-N-acetylenolpyruvoylglucosamine reductase (Staphylococcus aureus, UniProt P61431); test: Inhibitory concentration against MurB enzyme in Staphylococcus aureus
T1 sequence (P61431 whole entry): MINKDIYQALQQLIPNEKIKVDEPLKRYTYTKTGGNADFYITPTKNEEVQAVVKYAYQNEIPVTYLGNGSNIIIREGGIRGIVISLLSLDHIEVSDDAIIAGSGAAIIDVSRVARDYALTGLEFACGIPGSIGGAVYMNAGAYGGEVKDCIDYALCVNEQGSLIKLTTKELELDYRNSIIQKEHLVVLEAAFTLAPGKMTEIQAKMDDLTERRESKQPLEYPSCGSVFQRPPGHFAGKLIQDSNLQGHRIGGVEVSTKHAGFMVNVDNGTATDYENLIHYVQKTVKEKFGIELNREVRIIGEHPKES
Summary of the method: (§1)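 Enzyme (20 nM) preincubated 20 min with inhibitor, then substrates added to final 50 µM EP-UNAG and 100 µM NADPH. Activity followed spectrophotometrically. At least six inhibitor concentrations between 1.5 and 50 µM per compound. IC50 from sigmoid Hill curve fit (0–100).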

[2] = molecular target: UDP-N-acetylglucosamine 1-carboxyvinyltransferase (Escherichia coli K-12, UniProt P0A749); test: Inhibitory concentration against MurA enzyme in Escherichia coli
UDP-N-acetylglucosamine 1-carboxyvinyltransferase, sequence (P0A749 whole entry): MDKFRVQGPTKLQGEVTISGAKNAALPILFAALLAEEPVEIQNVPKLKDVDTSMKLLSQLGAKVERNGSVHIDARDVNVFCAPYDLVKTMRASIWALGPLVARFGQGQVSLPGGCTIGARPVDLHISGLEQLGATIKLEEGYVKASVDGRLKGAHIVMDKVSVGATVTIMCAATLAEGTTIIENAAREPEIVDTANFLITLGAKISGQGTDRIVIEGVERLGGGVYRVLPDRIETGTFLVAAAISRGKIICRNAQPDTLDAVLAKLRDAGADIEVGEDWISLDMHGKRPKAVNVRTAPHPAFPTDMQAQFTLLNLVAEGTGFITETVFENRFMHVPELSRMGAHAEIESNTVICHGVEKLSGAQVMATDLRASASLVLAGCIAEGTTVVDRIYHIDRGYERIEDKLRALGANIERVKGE
Summary of the method: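 Enzyme preincubated with inhibitor 10 min at 37 °C before substrates were added. Reaction ran 30 min at 37 °C and was stopped with malachite green reagent (0.03% malachite green, 1.4% ammonium molybdate, 1.3 N HCl) for phosphate read-out.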

[3] = molecular target: T2, UDP-N-acetylenolpyruvoylglucosamine reductase (Escherichia coli K-12, UniProt P08373); test: Inhibitory concentration against MurB enzyme in Escherichia coli; summary of the method: as §1
T2 sequence (P08373 whole entry): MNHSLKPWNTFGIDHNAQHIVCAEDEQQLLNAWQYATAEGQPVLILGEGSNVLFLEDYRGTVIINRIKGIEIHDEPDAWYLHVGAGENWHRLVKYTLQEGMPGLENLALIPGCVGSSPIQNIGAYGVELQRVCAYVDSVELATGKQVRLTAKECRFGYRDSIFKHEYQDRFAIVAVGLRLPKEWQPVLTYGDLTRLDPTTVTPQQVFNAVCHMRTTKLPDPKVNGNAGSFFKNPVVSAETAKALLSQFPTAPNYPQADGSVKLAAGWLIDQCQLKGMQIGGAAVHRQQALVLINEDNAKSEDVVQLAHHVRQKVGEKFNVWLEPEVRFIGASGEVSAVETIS

[4] = Minimum inhibitory concentration against cell wall biosynthesis of methicillin-susceptible Coagulase negative staphylococcus GC 646 (MSCNS); format: functional
Summary of the method: (§2)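 Broth microdilution per NCCLS M7-A3. Mueller–Hinton broth for staphylococci and enterococci, 2-fold serial dilutions of agent. Final inoculum 1–5 × 10^5 CFU/mL.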

[5] = system: Streptococcus pneumoniae; test: Minimum inhibitory concentration against cell wall biosynthesis of penicillin resistant Streptococcus pneumoniae GC 1894 (PRSP) in the presence of 4% bovine serum albumin; format: functional
[6] = system: Escherichia coli; test: Minimum inhibitory concentration against cell wall biosynthesis of Escherichia coli GC 4559; format: functional; summary of the method: as §2
[7] = system: Escherichia coli; test: Minimum inhibitory concentration against cell wall biosynthesis of Escherichia coli GC 4560; format: functional
[8] = system: Staphylococcus aureus; test: Minimum inhibitory concentration against cell wall biosynthesis of methicillin resistant Staphylococcus aureus GC 1131; format: functional
Summary of the method: (§3)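 Broth microdilution per NCCLS M7-A3 in Mueller–Hinton broth, aerobic. Agents tested as 2-fold serial dilutions, with a final inoculum of 1–5 × 10^5 CFU/mL. Plates incubated 18–22 h at 35 °C in ambient air. MIC read as the endpoint.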

[9] = system: Enterococcus faecalis; test: Minimum inhibitory concentration against cell wall biosynthesis of vancomycin susceptible (ATCC) Enterococcus faecalis GC 4555; format: functional; summary of the method: as §2
[10] = system: Staphylococcus aureus; test: Minimum inhibitory concentration against cell wall biosynthesis of methicillin susceptible Staphylococcus aureus GC 4543; format: functional; summary of the method: as §3
[11] = system: Streptococcus pneumoniae; test: Minimum inhibitory concentration against cell wall biosynthesis of penicillin resistant Streptococcus pneumoniae GC 1894 (PRSP); format: functional
Summary of the method: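 Broth microdilution per NCCLS M7-A3, using Mueller–Hinton broth supplemented with 5% sheep blood. Agents tested as 2-fold serial dilutions, with a final inoculum of 1–5 × 10^5 CFU/mL.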

[12] = system: Enterococcus faecalis; test: Minimum inhibitory concentration against cell wall biosynthesis of vancomycin resistant Enterococcus faecalis GC 2242 (VRE); format: functional; summary of the method: as §3

| Compound | IC50 [1] [µM] | IC50 [2] [µM] | IC50 [3] [µM] | MIC [4] [µM] | MIC [5] [µM] | MIC [6] [µM] | MIC [7] [µM] | MIC [8] [µM] | MIC [9] [µM] | MIC [10] [µM] | MIC [11] [µM] | MIC [12] [µM] |
| --- | --- | --- | --- | --- | --- | --- | --- | --- | --- | --- | --- | --- |
| O=C1C(CCCCCc2ccccc2)C(=O)N(c2ccc(Cl)cc2)N1c1ccc(Cl)cc1 | 32 | 42.3 | 10 | > 200 | > 200 | > 200 | > 200 | 200 (≈ 93.5 µg/mL) | 100 (≈ 46.7 µg/mL) | 100 (≈ 46.7 µg/mL) | 25 (≈ 11.7 µg/mL) | 200 (≈ 93.5 µg/mL) |
| O=C1C(CCSCc2ccccc2)C(=O)N(c2ccc(Cl)cc2)N1c1ccc(Cl)cc1 | 5.1 | 9.8 | 5.2 | 50 (≈ 23.6 µg/mL) | > 200 | > 200 | 200 (≈ 94.3 µg/mL) | – | 100 (≈ 47.1 µg/mL) | 25 (≈ 11.8 µg/mL) | 6.25 (≈ 2.95 µg/mL) | 50 (≈ 23.6 µg/mL) |
| O=C1N(c2ccc(Cl)cc2)N(c2ccc(Cl)cc2)C(=O)C1(CCOCc1ccccc1)CCOCc1ccccc1 | 7.5 | 20.1 | 7.2 | 200 (≈ 118 µg/mL) | > 200 | > 200 | 200 (≈ 118 µg/mL) | 100 (≈ 59 µg/mL) | 25 (≈ 14.7 µg/mL) | 100 (≈ 59 µg/mL) | 12.5 (≈ 7.37 µg/mL) | 50 (≈ 29.5 µg/mL) |
| CCCCCCCC1C(=O)N(c2ccc(Cl)cc2)N(c2ccc(Cl)cc2)C1=O | – | > 50 | 42 | 200 (≈ 83.9 µg/mL) | > 200 | > 200 | > 200 | 100 (≈ 41.9 µg/mL) | 200 (≈ 83.9 µg/mL) | 100 (≈ 41.9 µg/mL) | 6.25 (≈ 2.62 µg/mL) | 100 (≈ 41.9 µg/mL) |
| O=C1C(CCOCc2ccccc2)C(=O)N(c2ccc(Cl)cc2)N1c1ccc(Cl)cc1 | 11 | 33.4 | 11 | 200 (≈ 91.1 µg/mL) | > 200 | > 200 | 200 (≈ 91.1 µg/mL) | 100 (≈ 45.5 µg/mL) | 200 (≈ 91.1 µg/mL) | 200 (≈ 91.1 µg/mL) | 25 (≈ 11.4 µg/mL) | 100 (≈ 45.5 µg/mL) |
| O=C1C(Cc2ccccc2Cl)C(=O)N(c2ccc(Cl)cc2)N1c1ccc(Cl)cc1 | > 50 | > 50 | > 50 | > 200 | > 200 | > 200 | > 200 | – | > 200 | > 200 | 12.5 (≈ 5.57 µg/mL) | – |
| CC1(CCOCc2ccccc2)C(=O)N(c2ccc(Cl)cc2)N(c2ccc(Cl)cc2)C1=O | – | > 50 | 20 | > 200 | > 200 | > 200 | > 200 | 200 (≈ 93.9 µg/mL) | > 200 | > 200 | 100 (≈ 46.9 µg/mL) | – |
| CC1(CCCCCCc2ccccc2)C(=O)N(c2ccc(Cl)cc2)N(c2ccc(Cl)cc2)C1=O | > 50 | > 50 | > 50 | > 200 | > 200 | > 200 | 200 (≈ 99.1 µg/mL) | – | 200 (≈ 99.1 µg/mL) | > 200 | 0.78 (≈ 0.386 µg/mL) | 100 (≈ 49.5 µg/mL) |
| CC1(CC(=O)c2ccc(F)cc2F)C(=O)N(c2ccc(Cl)cc2)N(c2ccc(Cl)cc2)C1=O | > 50 | > 50 | 49 | > 200 | > 200 | > 200 | > 200 | – | 200 (≈ 97.9 µg/mL) | > 200 | > 200 | 100 (≈ 48.9 µg/mL) |
| CCN(CC)CCC1C(=O)N(c2ccc(Cl)cc2)N(c2ccc(Cl)cc2)C1=O | – | > 50 | > 50 | 200 (≈ 84.1 µg/mL) | > 200 | > 200 | > 200 | 100 (≈ 42 µg/mL) | 200 (≈ 84.1 µg/mL) | > 200 | 100 (≈ 42 µg/mL) | 200 (≈ 84.1 µg/mL) |
| O=C1C(Cc2cccc(C(F)(F)F)c2)C(=O)N(c2ccc(Cl)cc2)N1c1ccc(Cl)cc1 | – | > 50 | 18 | > 200 | > 200 | > 200 | > 200 | – | > 200 | > 200 | 50 (≈ 24 µg/mL) | – |
